Assay results: PubChem BioAssay AID1217 (Sanford-Burnham Center for Chemical Genomics, 2008)
The campaign covered roughly 190,000 compounds. About 1,300 (0.68%) were called active. The sample as a whole holds a higher share of actives than the screen did. A number with no mark means an inactive call.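 How the source made its calls: active means primary screen inhibition at 20 µM above a set limit (cut at about 50% in these data); inactive means the rest.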

system: diaphorase (Clostridium kluyveri); assay: diaphorase inhibitors and chemical oxidizers, primary screen, counter-screen for diaphorase-coupled primary assays, biochemical, uHTS, resorufin fluorescence (AID 1217);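 further: plate controls were DMSO with full reaction for no effect and wells lacking NADH for full effect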; conditions: diaphorase resazurin-to-resorufin fluorescence, NADH, 16 min; at 20 µM; active compounds read high; bacterial (C. kluyveri) enzyme, not human
How it was run: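 controls = No-NADH positive control and DMSO neutral control | system = Clostridium kluyveri diaphorase enzyme | timing = reaction incubation of 16 min at room temperature | signal = resorufin fluorescence 544/590 nm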

| Compound | inhibition |
| --- | --- |
| CCNCc1cc2cc(C)ccc2[nH]c1=O | 20% |
| Cc1ccc(NC(=O)c2sc3nc(N)c(C#N)cc3c2N)cc1 | 18.4% |
| CC(C)(C)NC(=O)COc1ccc(CNc2ccc3[nH]c(=O)[nH]c3c2)cc1 | 54.2% (active) |
| CCN(CC)C(=O)Cn1cc(S(=O)(=O)CC(=O)NCc2ccc3c(c2)OCO3)c2ccccc21 | 10.1% |
| c1ccc(-c2nnc3n2NC(c2ccc4c(c2)OCO4)S3)cc1 (stereo unspecified) | 50% (active) |
| CCN(CC)CCN(C(=O)c1cccc([N+](=O)[O-])c1)c1nc2ccc(OC)cc2s1 | 9.6% |
| COc1ccc(Nc2nc(N)nc(CSC(=S)N3CCC(C)CC3)n2)cc1 | 28.1% |
| O=C(N/N=C/c1ccc(O)c(O)c1)C1c2ccccc2Oc2ccccc21 | 37.6% |
| COc1ccc(OC)c2[nH]c(=O)c(CCNC(=O)C(=O)c3c[nH]c4ccccc34)cc12 | 66.1% (active) |
| C/C(=C\c1ccco1)C1Nc2cccc3cccc(c23)N1 | 69.5% (active) |
| CC1CCC2(CC1)NC(=O)N(Cc1nnc(-c3cccs3)o1)C2=O (stereo unspecified) | 8.2% |
| N#CC1(NC(=O)COc2ccc3oc4ccccc4c3c2)CCCCC1 | -0.7% |
| CCc1ccc(NC(=O)Cn2nc(C)c([N+](=O)[O-])c2C)cc1 | 12.1% |
| c1ccc(C2=Nc3cccc4cccc(c34)N2)cc1 | 27% |
| C=CCNC(=S)NNC(=O)COc1c(Cl)cc(Cl)cc1Cl | 10.5% |
| O=C(CO/N=C/c1ccc(OC(F)F)cc1)NCc1ccc(F)cc1 | 9.6% |
| Cn1c(=O)c([N+](=O)[O-])c(Oc2ccccc2)c2ccccc21 | 82.2% (active) |
| Cc1c(Cl)cccc1NC(=O)CSc1ccc(-c2cccnc2)nn1 | -1.3% |
| Cc1ccc2[nH]c(=O)c(CC=C(Cl)Cl)c(C)c2c1 | 7.7% |
| CCOc1ccccc1Nc1ccc(C(=O)O)cc1[N+](=O)[O-] | 9.2% |
| Cc1ccc(NC(=O)CSc2nnc(COc3ccccc3C)o2)cc1 | 55.6% (active) |
| COC(=O)c1ccc(C(=O)OC)c(NC(=S)N2CCN(c3ccc(F)cc3)CC2)c1 | 11.5% |
| O=C(C(Cl)Cl)N1CCN(c2ccccn2)CC1 | 3% |
| CC(C)(C)NC(=O)C(=O)NN=C1CCCCCCC1 | 3.8% |

| Compound | inhibition |
| --- | --- |
| Cc1ccc(O)c(NC(=S)NC(=O)COc2ccc(Br)cc2)c1 | 1.8% |
| CCOc1ccc2[nH]c(=O)c(C(c3nnnn3CCOC)N3CCOCC3)cc2c1 (stereo unspecified) | 5.8% |
| OC(C#CCN1CCOCC1)(c1ccccc1)C1CCCCC1 (stereo unspecified) | -10.7% |
| CC(=O)c1ccc(N2CCN(CC(=O)Nc3ccccc3N3CCOCC3)CC2)cc1 | 4% |
| Cc1ccnc(N2CCC(C(=O)NC3CCCCCC3)CC2)n1 | 0.8% |
| COCCN(CCOC)S(=O)(=O)c1ccc(/C(O)=C(\C#N)c2nc3ccccc3[nH]2)cc1 | 5.6% |
| CCCCCCCNc1nc(Cl)nc(NCCO)n1 | -16.1% |
| CC(=O)C1=C(O)C(=O)N(c2cccnc2)C1c1ccc([N+](=O)[O-])cc1 (stereo unspecified) | 9.5% |
| O=C(NCc1ccccn1)c1ccc2nc(-c3ccco3)c(-c3ccco3)nc2c1 | 51% (active) |
| Cc1ccc2[nH]c(=O)c(CN3CCCCC3)c(-c3ccccc3)c2c1 | 68.3% (active) |
| CN(C(=O)c1c(Cl)cnn1C)C12CC3CC(CC(C3)C1)C2 | 3.9% |
| CC(=O)NC(Cc1ccccc1)C(=O)NC1CCN(c2ncccc2[N+](=O)[O-])CC1 (stereo unspecified) | 15.7% |
| O=C(Nc1ccccc1-c1ccccc1)c1cccs1 | 7.8% |
| COc1ccc(CC(NC(C)=O)C(=O)NC2CCN(C(=O)c3ccc(OC)c(OC)c3)CC2)cc1OC (stereo unspecified) | 10.9% |
| CC(=O)n1cc([C@H]2C=C(C(=O)N3CCOCC3)O[C@@H](OCc3ccc(CO)cc3)C2)c2ccccc21 | -0.6% |
| CN(C)c1nc(-c2cccnc2)nc(-c2ccc(Cl)cc2)c1C#N | -10.7% |
| Cc1ccc2[nH]c(=O)c(-c3nc4c(C)cccn4c3NCc3ccco3)cc2c1 | 51.5% (active) |
| O=C(O)c1cccc(S(=O)(=O)Nc2ccc(O)cc2Sc2nc3ccccc3s2)c1 | 7.5% |
| CCC1CCCCN1C(=O)CSc1nc2c(c(=O)n(C)c(=O)n2C)n1C (stereo unspecified) | 6.8% |
| CCc1ccc(NC2Nc3cc(C)nn3S2)cc1 (stereo unspecified) | 8.9% |
| COc1cccc(-n2cc(C(=O)O)c3ccccc3c2=O)c1 | 6.7% |
| N#CC1=C(N)Oc2[nH]c(=S)[nH]c(=O)c2C12C(=O)Nc1ccccc12 (stereo unspecified) | 25.5% |
| Cc1cc(C)cc(NC(=O)Cn2cnc3c(nnn3Cc3ccc(F)cc3)c2=O)c1 | 1.8% |
| CCOc1cc(/C=N/NC(=O)c2ccc(CSc3nncn3C)cc2)ccc1OCC(=O)N1CCOCC1 | -14% |

| Compound | inhibition |
| --- | --- |
| Cc1cccc(C)c1NC(=O)CSc1nnc(-c2ccccc2)n1Cc1ccc2c(c1)OCO2 | -6.5% |
| Cn1c(SCC(=O)N2CCCc3ccccc32)nc2ccccc2c1=O | 5.1% |
| O=[N+]([O-])c1c(NCCO)cc(Sc2nc3ccccc3s2)c2nonc12 | 58% (active) |
| CN1C(=O)C(CC(=O)Nc2ccccc2)S/C1=N/c1nccs1 (stereo unspecified) | -11.3% |
| COc1ccc(C(=O)N/N=c2\oc3ccccc3cc2C(N)=O)cc1 | 75.5% (active) |
| COc1cccc(-n2c(=S)[nH]c3c(oc4ccccc43)c2=O)c1 | 71.4% (active) |
| O=C(NNC(=O)C1CCN(c2ncccn2)CC1)c1ccccc1 | -1.9% |
| Cc1cc2c(cc1C)[n+](C)cn2CC(O)COCC1CC=CCC1 (stereo unspecified) | 1.5% |
| COc1ccc(S(=O)(=O)Nc2cccnc2)c(Cl)c1Cl | 77.2% (active) |
| O=C(CCN1CCN(c2ccccc2)CC1)NNC(=S)Nc1ccccc1 | 20.6% |
| COc1cc(/C=N/n2c(C)n[nH]c2=S)ccc1OCc1ccccc1 | 32% |
| CCOC(=O)N1CCN(C(c2cccnc2)c2ccc3cccnc3c2O)CC1 (stereo unspecified) | 48.3% |
| S=C(Nc1ccc2c(c1)OCO2)N1CCCC1 | 3.4% |
| Cc1ccc(S(=O)(=O)N(C)C)cc1NC(=O)/C=C/c1cccs1 | 15.5% |
| Cc1ccc(-n2[nH]c(C)c(/C=N/NC(=O)c3cccc([N+](=O)[O-])c3)c2=O)cc1C | 22% |
| OCCC1CN(Cc2cccc(OC3CCCC3)c2)CCN1Cc1ccsc1 (stereo unspecified) | 8.6% |
| CN(Cc1ccccc1)C(=O)COC(=O)c1ccccc1Nc1ccccc1 | 28.3% |
| CCN(CC)c1ccc(/C=N/Nc2nc(C)cc(C)n2)c(O)c1 | 42.2% |
| COc1ccc(N2CCN(c3ccc([N+](=O)[O-])nc3)CC2)cc1 | -1% |
| Cc1nc(-c2ccccc2)sc1C(=O)/C=C/c1ccccc1 | 13.8% |
| COc1ccc(-c2[nH]ncc2/C=N/NC(=O)c2cc(Br)ccc2O)c(OC)c1 | 8.8% |
| CC(=O)c1c(-c2ccccc2)c2ccccc2[nH]c1=O | 17.9% |
| CCOc1ccc(-c2n[nH]c(=S)n2/N=C/c2cc3c(cc2[N+](=O)[O-])OCO3)cc1 | 41.6% |
| Cc1ccnc(-n2sc3ccccc3c2=O)n1 | 57% (active) |

| Compound | inhibition |
| --- | --- |
| Cc1cccc(NC(=O)c2sc3nc4c(c(-c5ccco5)c3c2N)CCC4)c1 | 61.2% (active) |
| N#C/C(=C\C1=C(N2CCOCC2)C(=C\c2ccccc2)/CC1)C(=O)Nc1ccccc1F | 28.4% |
| CCCCNC(=O)c1ccc(-n2c(=S)[nH]c3ccccc3c2=O)cc1 | 6.2% |
| CC(C)(C)C1CCC(C(=O)Nc2cccnc2)CC1 (stereo unspecified) | 6.1% |
| Cc1ccc(S(=O)(=O)N/N=C\c2cc3c(cc2[N+](=O)[O-])OCO3)cc1 | 37.8% |
| O=c1[nH]c2ccccc2n2c(-c3ccccc3)nnc12 | 66.5% (active) |
| Cc1[nH]n(-c2ccccc2)c(=O)c1/C=N/NC(=O)c1ccoc1C | 50.1% (active) |
| O=C(O)/C=C/c1cn(Cc2ccccc2)nc1-c1cccs1 | 9.8% |
| O=c1[nH]c(=S)[nH]c2[nH]c(=S)[nH]c12 | 87.4% (active) |
| COc1ccc(C(=O)NC(=S)NNC(=O)c2c(-c3ccccc3)noc2C)cc1 | 38.4% |
| COC(=O)C1CCN(C(=O)c2cc(=O)[nH]c3ccccc23)CC1 | 6.4% |
| NC(=O)c1sc2nc3c(c(-c4ccccc4)c2c1N)CCC3 | 36.8% |
| Cc1noc(/C=C/c2ccco2)c1S(=O)(=O)N1CCC(C(=O)Nc2ccc(Cl)cn2)CC1 | 14.1% |
| O=C(CN1C(=O)c2cccc3cccc1c23)Nc1ccccc1 | -6.4% |
| O=C(NCc1ccccn1)c1cc(-c2ccccc2Cl)on1 | 4.9% |
| C(=N/Nc1cc(N2CCOCC2)nc(N2CCOCC2)n1)/c1ccccc1 | 65.9% (active) |
| O=C(CSc1nc2ccccc2[nH]1)Nc1nc(-c2ccccc2)c(-c2ccccc2)o1 | 12.3% |
| CCOc1ccc(-n2c(O)c(/C=N/Nc3nnc(C)c(=O)[nH]3)c3ccccc3c2=O)cc1 | 89.8% (active) |
| O=C(COC(=O)/C=C/c1cccc(Cl)c1)NCCc1ccccc1 | 8% |
| COc1cccc(C(=O)Oc2cc(C)[nH]c(=O)c2[N+](=O)[O-])c1 | 15.4% |
| C(=C\c1ccccc1)/CSc1nnc(-c2cccnc2)n1Cc1ccco1 | 53.4% (active) |
| COc1ccc(S(=O)(=O)Nc2ccc(O)c(Sc3nc4ccccc4s3)c2)cc1 | 24.7% |
| CC(C)Oc1ccc(CC(=O)NNC(=S)Nc2ccc(Br)cc2)cc1 | -0.6% |
| O=C1OCC2=C1C(c1ccccc1)CC(=O)N2c1cccc(F)c1 (stereo unspecified) | -4.2% |
